Assay results: ChEMBL document CHEMBL1154183, “Structure-based optimization of potent and selective inhibitors of the tyrosine kinase erythropoietin producing human hepatocellular carcinoma receptor B4 (EphB4)” (J Med Chem, 2009)
Blank lines part the entries; values can stand above or below the compound they belong to.

Legend:
[1] = target: Proto-oncogene tyrosine-protein kinase Src (Homo sapiens) (UniProt P12931); experiment: Inhibition of Src assessed as remaining enzyme activity at 1 uM relative to DMSO
[2] = system: eIF-2-alpha kinase GCN2 (Homo sapiens), Q9P2K8 [S808G]; experiment: Binding affinity to GCN2 kinase domain 2 S808G mutant assessed as percentage of kinase remaining bound to the bead at 1 uM by T7 phage display based binding assay
Summary of the method: (§1)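 Competition binding assay run by a contract lab. Each kinase was expressed as a fusion to T7 phage, full-length for small kinases and catalytic domain for large ones. Phage were mixed with an immobilized known kinase inhibitor on streptavidin magnetic beads and with test compound at a single 1 μM. Kinase/phage still bound to the beads was quantified by qPCR and expressed as % of DMSO control.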

[3] = target: Tyrosine-protein kinase Tec (Homo sapiens) (UniProt P42680); experiment: Binding affinity to TEC assessed as percentage of kinase remaining bound to the bead at 1 uM by T7 phage display based binding assay; summary of the method: as §1
Chain of Tyrosine-protein kinase Tec (Homo sapiens) (P42680 whole entry): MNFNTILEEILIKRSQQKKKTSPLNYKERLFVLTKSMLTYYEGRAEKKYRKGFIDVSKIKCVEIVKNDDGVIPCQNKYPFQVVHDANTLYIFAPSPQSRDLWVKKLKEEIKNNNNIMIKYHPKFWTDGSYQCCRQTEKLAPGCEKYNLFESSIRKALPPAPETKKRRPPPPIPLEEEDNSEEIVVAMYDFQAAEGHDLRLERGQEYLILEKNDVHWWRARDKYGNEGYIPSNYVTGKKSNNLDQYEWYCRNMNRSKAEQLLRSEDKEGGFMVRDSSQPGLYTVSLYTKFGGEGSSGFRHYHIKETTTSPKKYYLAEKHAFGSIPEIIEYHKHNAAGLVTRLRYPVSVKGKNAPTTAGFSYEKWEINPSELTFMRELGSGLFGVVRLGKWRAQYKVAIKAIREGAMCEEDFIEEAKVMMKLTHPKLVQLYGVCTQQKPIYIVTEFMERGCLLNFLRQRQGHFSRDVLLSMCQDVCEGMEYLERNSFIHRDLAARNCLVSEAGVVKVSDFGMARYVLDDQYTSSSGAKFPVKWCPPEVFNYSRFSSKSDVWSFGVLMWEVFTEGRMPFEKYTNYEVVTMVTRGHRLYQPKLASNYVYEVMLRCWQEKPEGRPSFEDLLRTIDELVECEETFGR

[4] = target: Serine/threonine-protein kinase Chk2 (Homo sapiens) (UniProt O96017); experiment: Inhibition of CHK2 assessed as remaining enzyme activity at 1 uM relative to DMSO
Chain of Serine/threonine-protein kinase Chk2 (Homo sapiens) (O96017 whole entry): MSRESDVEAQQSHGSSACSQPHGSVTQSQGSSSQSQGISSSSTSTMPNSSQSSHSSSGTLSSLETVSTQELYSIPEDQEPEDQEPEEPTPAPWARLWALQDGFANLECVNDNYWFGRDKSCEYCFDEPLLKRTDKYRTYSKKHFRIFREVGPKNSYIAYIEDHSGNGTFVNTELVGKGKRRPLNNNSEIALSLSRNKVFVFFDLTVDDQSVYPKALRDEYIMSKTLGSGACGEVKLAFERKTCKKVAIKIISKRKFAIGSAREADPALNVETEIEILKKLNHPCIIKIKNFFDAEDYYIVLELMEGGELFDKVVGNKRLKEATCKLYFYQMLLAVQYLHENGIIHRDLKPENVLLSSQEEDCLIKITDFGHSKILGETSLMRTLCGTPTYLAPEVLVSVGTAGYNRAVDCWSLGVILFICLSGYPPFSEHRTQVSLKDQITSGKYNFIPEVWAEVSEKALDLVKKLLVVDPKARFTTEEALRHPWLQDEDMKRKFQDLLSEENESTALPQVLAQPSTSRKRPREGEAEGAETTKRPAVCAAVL
Summary of the method: (§2)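 Dundee kinase panel, radiometric: [γ-33P]ATP (800 cpm/pmol) at 5, 20 or 50 μM, at or below each kinase's ATP Km; 10 mM magnesium acetate; robotic, room temperature, 30 min. Reactions started with MgATP, stopped with orthophosphoric acid, spotted onto P81 filters. Inhibitor tested at a single concentration; mean % activity of duplicates relative to DMSO control.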

[5] = target: Ephrin type-B receptor 3 (Homo sapiens) (UniProt P54753); experiment: Inhibition of EPHB3 assessed as remaining enzyme activity at 1 uM relative to DMSO
Summary of the method: (§3)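 Radiometric kinase assay run robotically at room temperature for 30 min, linear in time and enzyme. Conditions: 10 mM magnesium acetate, [γ-33P]ATP (800 cpm/pmol) at 5, 20 or 50 μM per kinase, at or below its ATP Km. Started with MgATP and stopped with orthophosphoric acid, then spotted on P81 filters. Reported as mean % activity of duplicates versus DMSO controls.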

[6] = target: TGF-beta receptor type-1 (Homo sapiens) (UniProt P36897); experiment: Binding affinity to TGFBR1 assessed as percentage of kinase remaining bound to the bead at 1 uM by T7 phage display based binding assay; summary of the method: as §1
[7] = target: Ribosomal protein S6 kinase alpha-2 (Homo sapiens) (UniProt Q15349); experiment: Binding affinity to RSK3 kinase domain 2 C-terminal assessed as percentage of kinase remaining bound to the bead at 1 uM by T7 phage display based binding assay
[8] = target: Tyrosine-protein kinase BTK (Homo sapiens) (UniProt Q06187); experiment: Inhibition of BTK assessed as remaining enzyme activity at 1 uM relative to DMSO; summary of the method: as §2
[9] = target: Serine/threonine-protein kinase 3 (Homo sapiens) (UniProt Q13188); experiment: Inhibition of MST2 assessed as remaining enzyme activity at 1 uM relative to DMSO
Summary of the method: (§4)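 Radiometric kinase assay run robotically at room temperature for 30 min. Contained 10 mM magnesium acetate and [γ-33P]ATP (800 cpm/pmol) at 5, 20 or 50 μM, chosen per kinase to be at or below its ATP Km. Reactions were started with MgATP, stopped with orthophosphoric acid and spotted onto P81 filters. Result is mean % activity of duplicates at one inhibitor concentration versus DMSO control.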

[10] = target: Vascular endothelial growth factor receptor 3 (Homo sapiens) (UniProt P35916); experiment: Binding affinity to FLT4 assessed as percentage of kinase remaining bound to the bead at 1 uM by T7 phage display based binding assay
Summary of the method: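 Kinases expressed as T7 phage fusions (full-length for small kinases, catalytic domain for large). Phage mixed with an immobilized known kinase inhibitor on streptavidin magnetic beads plus test compound at a single 1 μM concentration. Ligand displacement from the ATP site was read by quantitative PCR as % kinase/phage still bead-bound versus DMSO control. Human kinases.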

[11] = target: Tyrosine-protein kinase Srms (Homo sapiens) (UniProt Q9H3Y6); experiment: Binding affinity to SRMS assessed as percentage of kinase remaining bound to the bead at 1 uM by T7 phage display based binding assay; summary of the method: as §1
Chain of Tyrosine-protein kinase Srms (Homo sapiens) (Q9H3Y6 whole entry): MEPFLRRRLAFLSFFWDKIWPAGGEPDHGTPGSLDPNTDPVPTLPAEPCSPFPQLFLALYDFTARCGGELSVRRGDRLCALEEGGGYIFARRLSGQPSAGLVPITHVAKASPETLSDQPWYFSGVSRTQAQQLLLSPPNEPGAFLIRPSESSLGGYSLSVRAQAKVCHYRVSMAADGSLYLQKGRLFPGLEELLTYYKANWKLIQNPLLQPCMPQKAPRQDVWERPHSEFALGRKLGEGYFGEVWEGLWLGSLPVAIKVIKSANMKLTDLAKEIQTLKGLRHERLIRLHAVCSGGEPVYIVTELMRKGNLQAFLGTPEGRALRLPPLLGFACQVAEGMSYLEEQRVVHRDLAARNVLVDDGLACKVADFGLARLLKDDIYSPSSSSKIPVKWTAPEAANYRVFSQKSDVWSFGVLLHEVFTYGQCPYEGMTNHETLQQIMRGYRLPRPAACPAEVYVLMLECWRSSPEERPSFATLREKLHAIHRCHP

[12] = target: Serine/threonine-protein kinase N2 (Homo sapiens) (UniProt Q16513); experiment: Inhibition of PRK2 assessed as remaining enzyme activity at 1 uM relative to DMSO
Chain of Serine/threonine-protein kinase N2 (Homo sapiens) (Q16513 whole entry, looked up): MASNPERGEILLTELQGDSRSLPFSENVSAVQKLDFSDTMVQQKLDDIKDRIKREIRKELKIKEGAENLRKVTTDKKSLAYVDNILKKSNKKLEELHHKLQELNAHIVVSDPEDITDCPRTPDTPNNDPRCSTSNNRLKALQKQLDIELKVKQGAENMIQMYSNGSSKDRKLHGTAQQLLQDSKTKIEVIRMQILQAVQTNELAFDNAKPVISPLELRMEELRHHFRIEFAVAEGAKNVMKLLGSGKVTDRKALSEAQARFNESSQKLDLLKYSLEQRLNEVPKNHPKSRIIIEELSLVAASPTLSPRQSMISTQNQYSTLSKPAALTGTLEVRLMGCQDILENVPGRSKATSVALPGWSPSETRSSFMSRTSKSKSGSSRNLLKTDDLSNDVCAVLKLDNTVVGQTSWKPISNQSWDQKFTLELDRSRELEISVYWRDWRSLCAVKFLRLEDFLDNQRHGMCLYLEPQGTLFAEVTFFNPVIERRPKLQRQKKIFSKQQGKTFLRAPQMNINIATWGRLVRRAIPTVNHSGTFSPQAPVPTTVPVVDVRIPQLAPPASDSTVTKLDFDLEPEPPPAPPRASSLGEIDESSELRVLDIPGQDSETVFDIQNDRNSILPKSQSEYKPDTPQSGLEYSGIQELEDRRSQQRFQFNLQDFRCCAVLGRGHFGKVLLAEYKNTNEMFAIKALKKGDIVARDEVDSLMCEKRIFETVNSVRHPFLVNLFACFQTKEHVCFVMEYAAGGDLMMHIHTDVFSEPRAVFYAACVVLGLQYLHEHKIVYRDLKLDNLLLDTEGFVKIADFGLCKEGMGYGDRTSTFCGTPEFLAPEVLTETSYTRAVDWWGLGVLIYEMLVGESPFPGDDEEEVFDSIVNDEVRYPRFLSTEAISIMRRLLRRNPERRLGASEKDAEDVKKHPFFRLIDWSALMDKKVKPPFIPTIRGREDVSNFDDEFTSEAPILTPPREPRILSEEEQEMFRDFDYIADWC

[13] = target: NUAK family SNF1-like kinase 1 (Homo sapiens) (UniProt O60285); experiment: Inhibition of NUAK1 assessed as remaining enzyme activity at 1 uM relative to DMSO; summary of the method: as §4
Chain of NUAK family SNF1-like kinase 1 (Homo sapiens) (O60285 whole entry, canonical isoform): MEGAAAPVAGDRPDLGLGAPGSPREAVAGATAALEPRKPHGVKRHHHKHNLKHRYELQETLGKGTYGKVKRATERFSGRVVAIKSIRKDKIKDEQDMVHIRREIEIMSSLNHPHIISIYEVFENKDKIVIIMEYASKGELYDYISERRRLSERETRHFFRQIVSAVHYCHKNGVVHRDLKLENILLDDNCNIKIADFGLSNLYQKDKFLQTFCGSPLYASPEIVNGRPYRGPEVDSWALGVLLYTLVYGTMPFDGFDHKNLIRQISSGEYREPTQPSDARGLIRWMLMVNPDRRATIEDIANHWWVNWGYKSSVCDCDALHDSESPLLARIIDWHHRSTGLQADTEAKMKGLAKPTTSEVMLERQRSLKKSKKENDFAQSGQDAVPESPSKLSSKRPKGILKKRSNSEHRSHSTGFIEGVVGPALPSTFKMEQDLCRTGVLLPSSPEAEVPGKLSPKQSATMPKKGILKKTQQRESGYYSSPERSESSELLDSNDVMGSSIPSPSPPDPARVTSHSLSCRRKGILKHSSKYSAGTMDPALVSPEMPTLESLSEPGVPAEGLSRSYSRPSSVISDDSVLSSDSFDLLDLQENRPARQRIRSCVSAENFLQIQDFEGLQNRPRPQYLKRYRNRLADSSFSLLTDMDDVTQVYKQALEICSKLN

[14] = target: Casein kinase I isoform alpha (Homo sapiens) (UniProt P48729); experiment: Inhibition of CK1 assessed as remaining enzyme activity at 1 uM relative to DMSO; summary of the method: as §3
[15] = target: Platelet-derived growth factor receptor beta (Homo sapiens) (UniProt P09619); experiment: Binding affinity to PDGFRB assessed as percentage of kinase remaining bound to the bead at 1 uM by T7 phage display based binding assay; summary of the method: as §1
[16] = target: Ribosomal protein S6 kinase alpha-3 (Homo sapiens) (UniProt P51812); experiment: Inhibition of RSK2 assessed as remaining enzyme activity at 1 uM relative to DMSO
[17] = target: Mitogen-activated protein kinase kinase kinase 11 (Homo sapiens) (UniProt Q16584); experiment: Inhibition of MLK3 assessed as remaining enzyme activity at 3 uM relative to DMSO; summary of the method: as §4
Chain of Mitogen-activated protein kinase kinase kinase 11 (Homo sapiens) (Q16584 whole entry, looked up): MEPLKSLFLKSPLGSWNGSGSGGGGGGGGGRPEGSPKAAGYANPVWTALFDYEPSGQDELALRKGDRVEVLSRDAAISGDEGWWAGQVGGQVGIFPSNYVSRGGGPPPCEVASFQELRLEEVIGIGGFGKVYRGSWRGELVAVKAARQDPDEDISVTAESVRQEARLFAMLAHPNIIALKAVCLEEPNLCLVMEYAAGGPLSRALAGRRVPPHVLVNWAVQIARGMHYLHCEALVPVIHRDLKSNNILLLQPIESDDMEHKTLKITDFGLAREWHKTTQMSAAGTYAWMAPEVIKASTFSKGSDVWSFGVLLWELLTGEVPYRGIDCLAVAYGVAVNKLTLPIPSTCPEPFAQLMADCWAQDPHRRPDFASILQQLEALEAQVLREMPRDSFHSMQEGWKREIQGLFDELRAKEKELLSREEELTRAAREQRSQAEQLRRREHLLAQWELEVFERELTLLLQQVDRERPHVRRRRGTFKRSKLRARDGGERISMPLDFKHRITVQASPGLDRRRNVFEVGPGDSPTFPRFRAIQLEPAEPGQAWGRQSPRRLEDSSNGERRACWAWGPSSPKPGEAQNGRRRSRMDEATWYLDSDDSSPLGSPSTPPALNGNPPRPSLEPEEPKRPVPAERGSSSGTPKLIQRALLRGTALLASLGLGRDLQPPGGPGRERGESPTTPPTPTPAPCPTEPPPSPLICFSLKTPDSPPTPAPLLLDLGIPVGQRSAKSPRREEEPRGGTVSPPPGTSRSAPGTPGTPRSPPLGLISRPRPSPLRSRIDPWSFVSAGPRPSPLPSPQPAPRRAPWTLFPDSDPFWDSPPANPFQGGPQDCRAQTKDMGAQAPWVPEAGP

[18] = Inhibition of VEG-FR assessed as remaining enzyme activity at 3 uM relative to DMSO
[19] = target: Mitogen-activated protein kinase 3 (Homo sapiens) (UniProt P27361); experiment: Inhibition of ERK1 assessed as remaining enzyme activity at 3 uM relative to DMSO; summary of the method: as §2
Chain of Mitogen-activated protein kinase 3 (Homo sapiens) (P27361 whole entry): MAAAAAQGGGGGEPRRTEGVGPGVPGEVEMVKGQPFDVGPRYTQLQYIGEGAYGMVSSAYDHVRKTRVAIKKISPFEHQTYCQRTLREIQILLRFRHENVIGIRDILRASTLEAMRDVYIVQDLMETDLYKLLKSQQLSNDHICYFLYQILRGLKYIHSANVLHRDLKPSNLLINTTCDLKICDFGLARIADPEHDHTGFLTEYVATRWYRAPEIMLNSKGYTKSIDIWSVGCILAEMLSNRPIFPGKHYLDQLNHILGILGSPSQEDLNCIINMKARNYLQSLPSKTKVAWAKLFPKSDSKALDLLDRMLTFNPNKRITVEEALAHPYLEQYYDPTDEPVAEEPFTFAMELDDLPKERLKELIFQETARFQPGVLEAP

[20] = target: NUAK family SNF1-like kinase 1 (Homo sapiens) (UniProt O60285); experiment: Inhibition of NUAK1 assessed as remaining enzyme activity at 3 uM relative to DMSO; summary of the method: as §4
[21] = target: Serine/threonine-protein kinase PAK 6 (Homo sapiens) (UniProt Q9NQU5); experiment: Inhibition of PAK6 assessed as remaining enzyme activity at 3 uM relative to DMSO; summary of the method: as §4
[22] = target: Mitogen-activated protein kinase 1 (Homo sapiens) (UniProt P28482); experiment: Inhibition of ERK2 assessed as remaining enzyme activity at 3 uM relative to DMSO; summary of the method: as §2
[23] = target: MAP kinase-activated protein kinase 2 (Homo sapiens) (UniProt P49137); experiment: Inhibition of MAPKAPK2 assessed as remaining enzyme activity at 3 uM relative to DMSO; summary of the method: as §4
Chain of MAP kinase-activated protein kinase 2 (Homo sapiens) (P49137 whole entry, looked up): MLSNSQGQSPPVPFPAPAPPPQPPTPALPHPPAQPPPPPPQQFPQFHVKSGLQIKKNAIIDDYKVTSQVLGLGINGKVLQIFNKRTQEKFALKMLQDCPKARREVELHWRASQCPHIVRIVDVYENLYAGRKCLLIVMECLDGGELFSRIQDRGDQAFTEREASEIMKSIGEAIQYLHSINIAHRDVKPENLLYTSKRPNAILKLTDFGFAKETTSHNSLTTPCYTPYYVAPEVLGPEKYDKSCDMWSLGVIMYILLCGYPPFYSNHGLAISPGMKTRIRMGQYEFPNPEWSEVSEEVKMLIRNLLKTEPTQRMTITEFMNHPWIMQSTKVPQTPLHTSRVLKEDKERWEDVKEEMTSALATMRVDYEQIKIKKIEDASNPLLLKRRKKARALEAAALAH

[24] = target: Ribosomal protein S6 kinase alpha-1 (Homo sapiens) (UniProt Q15418); experiment: Inhibition of RSK1 assessed as remaining enzyme activity at 3 uM relative to DMSO
[25] = target: Serine/threonine-protein kinase Chk2 (Homo sapiens) (UniProt O96017); experiment: Inhibition of CHK2 assessed as remaining enzyme activity at 3 uM relative to DMSO; summary of the method: as §2
[26] = target: Myosin light chain kinase, smooth muscle (Homo sapiens) (UniProt Q15746); experiment: Inhibition of SmMLCK assessed as remaining enzyme activity at 3 uM relative to DMSO
[27] = target: Serine/threonine-protein kinase N2 (Homo sapiens) (UniProt Q16513); experiment: Inhibition of PRK2 assessed as remaining enzyme activity at 3 uM relative to DMSO

Activity [1]: 9% | Activity [2]: 100% | Activity [3]: 100% | Activity [4]: 90% | Activity [5]: 3% | Activity [6]: 3.6% | Activity [7]: 84% | Activity [8]: 33% | Activity [9]: 111% | Activity [10]: 93% | Activity [11]: 18% | Activity [12]: 93% | Activity [13]: 133% | Activity [14]: 93% | Activity [15]: 53% | Activity [16]: 104%
Structure (SMILES): COc1ccccc1-n1c(-c2cc(O)ccc2C)cn2c3c(=O)[nH]c(=O)n(C)c3nc12

Activity [17]: 136% | Activity [18]: 106% | Activity [19]: 97% | Activity [20]: 140% | Activity [21]: 90% | Activity [22]: 91% | Activity [23]: 96% | Activity [24]: 83% | Activity [25]: 99% | Activity [26]: 91% | Activity [27]: 95%
Structure (SMILES): COc1ccccc1-n1c(-c2ccccc2C)cn2c3c(=O)[nH]c(=O)n(C)c3nc12
